Compound activity deposited in PubChem by several laboratories.
L major viab = Leishmania major promastigote growth inhibition, primary screen; Leishmania major promastigotes, resazurin fluorescence viability; inhibition, % at 10 µM; actives 9% (n = 200,000); AID 1063, 2008; in the data active = inhibition above about 50%;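 also: promastigotes grown with compound for 44 hours at 28 °C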
PMI act satM6P = human PMI activators, high substrate, primary screen, biochemical, fluorescence intensity, near-saturating mannose 6-phosphate; Mannose-6-phosphate isomerase (Homo sapiens), P34949; actives 0.34% (n = 190,000); coupled PMI enzyme assay, resazurin fluorescence, 20 min; stronger effect = higher value; 1 = untreated enzyme, 0 = substrate-free blank; activation factor at 20 µM; AID 1216, 2008;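 active = activation factor of 2 or more at 20 µM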
Target sequence (P34949 whole entry, looked up): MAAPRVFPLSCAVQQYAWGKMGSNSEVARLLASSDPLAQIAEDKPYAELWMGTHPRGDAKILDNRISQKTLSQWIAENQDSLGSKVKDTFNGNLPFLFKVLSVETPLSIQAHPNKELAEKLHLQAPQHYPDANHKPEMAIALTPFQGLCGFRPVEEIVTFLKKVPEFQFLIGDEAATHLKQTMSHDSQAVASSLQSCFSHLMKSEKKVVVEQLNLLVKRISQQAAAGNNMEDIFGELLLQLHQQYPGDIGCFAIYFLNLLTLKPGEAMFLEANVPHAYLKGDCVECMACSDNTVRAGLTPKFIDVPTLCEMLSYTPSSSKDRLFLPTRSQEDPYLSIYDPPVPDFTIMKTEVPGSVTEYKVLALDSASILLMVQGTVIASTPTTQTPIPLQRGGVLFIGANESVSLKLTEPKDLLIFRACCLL
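Test system: human phosphomannose isomerase with PGI, G6PDH, diaphorase coupling enzymes; amount: 15 ng/mL PMI; incubation: enzyme reaction with compound 20 min at room temperature; technique: resorufin fluorescence (Ex 544/Em 590 nm) from resazurin via diaphorase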
PMI activator = activators of human PMI, primary screen, biochemical, fluorescence intensity, near-Km mannose 6-phosphate; activation factor at 20 µM; purified human PMI, coupled resazurin fluorescence, 20 min; stronger effect = higher value; 1 = vehicle control, 0 substrate-free wells; Mannose-6-phosphate isomerase (Homo sapiens), P34949; actives 0.005% (n = 190,000); AID 1214, 2008;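 active = activation factor of 2 or more at 20 µM, relative to plate controls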
bCat KO growth = primary screen for growth suppressors in beta-catenin knockout HCT116 cells (colon tumor, human). HCT116 beta-catenin knockout viability, CellTiter-Glo, 60 h; stronger effect = lower value. actives 1.5% (n = 140,000). viability, % at 10 µM;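 active = viability at or under a set limit, the compound median less 4 SD, cut at about 6% in these data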
PTEN del growth = growth suppression of PTEN-null HCT116, primary screen, cell-based, CellTiter-Glo. HCT116 PTEN-null viability, 60 h; stronger effect = lower value. AID 827, 2007. viability, % at 10 µM. actives 1.2% (n = 140,000);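 active = viability at or below a set limit, 4 SD under the median of all tested compounds, cut at about 3.7% in these data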;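 also: PTEN knockout HCT116 line with beta catenin targeted HCT116 as companion control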
Large screens that a line does not name were inactive. Most compounds without a hit are left out; they make up all but 9.6% or so of the library.

CC1CC1C(=O)Nc1ccc(-c2ccccc2)cc1 (stereo unspecified)	L major viab 51
CCOCCCNC(=O)Cc1c(C(=O)O)[nH]c2ccc(Cl)cc12	none
CCOC1=NN(c2ncc(C(F)(F)F)cc2Cl)C(=O)/C1=C/N(C)C	none (no result: bCat KO growth, PTEN del growth)
CC(=O)N/C(=C\c1cccc([N+](=O)[O-])c1)C(=O)NC1CCCCC1	L major viab 51
CCOC(=O)Cn1c(=NC(=O)c2ccc([N+](=O)[O-])s2)sc2ccccc21	L major viab 80
CCCn1c(=O)c(C(=O)OCC)c(O)c2cc(Br)ccc21	none (no result: bCat KO growth, PTEN del growth)
O=C(Nc1cccn(Cc2cccc(F)c2)c1=O)NC1CCCCC1	L major viab 83 (no result: bCat KO growth, PTEN del growth)
CC1(C)CN(c2ccccc2)N(C(=O)c2ccc(F)cc2)C1=O	none
Cc1nn(-c2ccccc2)c(C)c1/C=N/NC(=O)c1cc(-c2ccccc2)n[nH]1	L major viab 88
CCOC(=O)C1=C(O)/C(=C/c2ccc(OCC(=O)O)c(OCC)c2)SC1=Nc1ccc(C)cc1	none (no result: bCat KO growth, PTEN del growth)
CCOC(=O)N1CCN(C(=S)Nc2ccc3nc(N4CCN(CC)CC4)cc(C)c3c2)CC1	L major viab 72
CCOC(=O)C1(Cc2ccccc2)CCN(Cc2cccc(OC)c2O)CC1	L major viab 68 (no result: bCat KO growth, PTEN del growth)
O=C(CSc1nnc(-c2ccncc2)n1Cc1ccccc1)NC1CCCc2ccccc21 (stereo unspecified)	L major viab 83.3
CCC(=O)c1ccc(-c2ccccc2)cc1	none
CN(CCOc1cccc(C(F)(F)F)c1)Cc1ccccc1	none (no result: bCat KO growth, PTEN del growth)
C=CCn1c(SCc2nc3sc4c(c3c(=O)[nH]2)CCCC4)nc2ccccc2c1=O	L major viab 84.2
CCOC(=O)C1=C(O)/C(=C/c2ccc(OCC(=O)O)c(OCC)c2)SC1=Nc1ccc(OC)cc1	L major viab 62
O=C(NCCNc1ccc([N+](=O)[O-])cc1)c1cccc(Br)c1	none
CC[C@H](C)[C@@H](NC(=O)O[C@@H]1C(=O)c2cc(Br)ccc2O[C@H]1c1ccc2c(c1)OCO2)C(=O)OC	none
CCOc1nnnc2c1sc1nc(N3CCOCC3)c3c(c12)CCCC3	none
O=C(NCCCN1CCOCC1)c1cc2c(s1)CSC2	L major viab 80
O=C(Cn1c(=O)oc2cc(S(=O)(=O)N3CCCC3)ccc21)NCc1ccccn1	none
CCOC(=O)c1c(C)oc2c1c(C(c1ccccc1)N1CCOCC1)c(O)c1ccccc12 (stereo unspecified)	none
CCN1CCc2c(C#N)c(N3CCCCC3)nc(NCc3ccccc3)c2C1	bCat KO growth 1.2, PTEN del growth 0.9
COc1ccc(/C=C/C(=O)c2c(O)ccc3c(C)cc(=O)oc23)cc1	L major viab 87.9
O=C(CN1CCOCC1)OCCCC1CCCCC1	none
N#C/C(=N\Nc1ccccc1)C(=N)N1CCCCC1	L major viab 90
N#C/C(=C\c1cccc([N+](=O)[O-])c1)C(=O)NCc1cccnc1	none
COC(=O)C1=C(C)N(CCCC(=O)O)C(=O)NC1c1cccs1 (stereo unspecified)	bCat KO growth 0.4, PTEN del growth 0.5
C(=N\c1nccs1)/c1cccnc1	none
COc1ccc(C)cc1NC(=O)COC(=O)c1ccc([N+](=O)[O-])o1	none (no result: bCat KO growth, PTEN del growth)
Cc1ccc(C(C)C)c(OCC(=O)Nn2c(=O)[nH]c3ccccc3c2=O)c1	L major viab 59.0
COCCCNC(=O)/C(C#N)=C/c1ccc(OCC(=O)O)c(OC)c1	none
COc1ccccc1OCCN1CSC(=S)N(C)C1	L major viab 100.3, bCat KO growth 4.0
COc1ccc(NC(=O)NCCN2CCN(c3cccc(Cl)c3)CC2)cc1	L major viab 85
O=C(Cc1cccs1)N/N=C\c1ccc([N+](=O)[O-])s1	L major viab 100 (no result: bCat KO growth, PTEN del growth)
CCOc1cc(S(=O)(=O)N(CC)CC)ccc1F	none
Cc1ccc(Cl)cc1N1CCN(C(c2ccc(C#N)cc2)c2nnnn2C2CCCC2)CC1 (stereo unspecified)	L major viab 71
CCN(CC)S(=O)(=O)N1CCC(C(=O)NCc2ccco2)CC1	none (no result: bCat KO growth, PTEN del growth)
O=C(NC1CCCCC1)c1cc([N+](=O)[O-])[nH]n1	none
CCCOc1ccc(C(=O)C(CN2CCCC2)c2ccccc2)cc1 (stereo unspecified)	L major viab 100.4, bCat KO growth 1.3, PTEN del growth 0.9
COC(=O)c1c(NC(=O)CN2CCC3(O)CCCCC3C2c2ccc(OC)cc2OC)sc(C)c1C (stereo unspecified)	L major viab 62
O=C(NCc1cccs1)c1cccnc1Cl	none
N#Cc1c(-c2ccccc2)c(-c2ccccc2)nn(CC(=O)NNC(=O)Nc2ccc(Cl)c(Cl)c2)c1=O	none
COc1cc2c(cc1OC)CN(CC(=O)Nc1ccc(C#N)cc1)CC2	none
COc1ccccc1-c1nc2n(n1)C(c1cccs1)C(C(=O)Nc1cccnc1)=C(C)N2 (stereo unspecified)	L major viab 99
CCOC(=O)C1=C(C)NC(C)=C(C(=O)OCC)C1c1sccc1C	L major viab 96
O=C(CSc1nc(-c2cccs2)cc(C(F)(F)F)n1)Nc1cc(OCC(F)(F)C(F)F)cc([N+](=O)[O-])c1	L major viab 84.3
COC(=O)Cc1c(OC)ccn(CCc2c[nH]c3ccccc23)c1=O	none (no result: bCat KO growth, PTEN del growth)
Cc1ccc(NC(=O)CSc2nc(N)c3cc4c(nc3n2)CCCC4)cc1	L major viab 93
COC(=O)/N=C/c1c(NCc2ccccc2)nc2c(C)cccn2c1=O	none (no result: bCat KO growth, PTEN del growth)
COc1ccccc1N1CCN(C2CCN(C3CCC(c4ccccc4)CC3)CC2)CC1 (stereo unspecified)	L major viab 99 (no result: bCat KO growth, PTEN del growth)
Cc1c(-c2cc(C(=O)O)c3ccccc3n2)cnn1C	none (no result: bCat KO growth, PTEN del growth)
O=C(CNC(=O)c1ccc(Cl)cc1)NCC(F)(F)F	L major viab 55.1
O=C1NC(CCc2ccccc2)C(=O)N1CCOc1cccc(Br)c1 (stereo unspecified)	none (no result: bCat KO growth, PTEN del growth)
COc1ccc(Cl)cc1C(=O)Nn1c(-c2cccs2)nc2ccccc2c1=O	L major viab 61.2
CC(C)(C)NCCOCCOc1ccc(Cl)cc1C(C)(C)C	L major viab 91.0 (no result: bCat KO growth, PTEN del growth)
O=C(CCCn1cnc([N+](=O)[O-])n1)Nc1ccc(Cl)c(Cl)c1	L major viab 96.8
Cc1ccc(CSc2nnc(-c3ccco3)o2)cc1	none
COc1ccc(-c2nc(C#N)c(NCc3cccnc3)o2)cc1OC	L major viab 96
